From PubChem BioAssay
TDP2 absorb: human TDP2 enzyme inhibitors, primary screen, biochemical, epi absorbance, recombinant enzyme; T5PNP hydrolysis, p-nitrophenol absorbance 415 nm; inhibition, % at 12.8 µM; 0.34% of 370,000 active; AID 720702, 2013;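 active = inhibition above the mean of all tested compounds plus 3 SD, set per campaign, cut at about 25% in these data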;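 note: 0% = DMSO with enzyme and 100% = buffer with substrate but no TDP2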
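Assay system: Recombinant human TDP2 | Quantity: 120 nM TDP2 per well | Incubation: 2 h at 37 °C | Signal: Epi absorbance | Evaluation: Percent inhibition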
MBD2 inh: inhibitors of MBD2 binding to methylated DNA, primary screen, biochemical, TR-FRET, DNA-binding domain, human; Methyl-CpG-binding domain protein 2 (Homo sapiens), Q9UBB5; inhibition, % at 4.4 µM; 0.31% of 370,000 active; MBD2 binding to methylated oligonucleotide; in the data active = inhibition above about 13%
Target sequence (Q9UBB5 whole entry, looked up, the tested form may be a part): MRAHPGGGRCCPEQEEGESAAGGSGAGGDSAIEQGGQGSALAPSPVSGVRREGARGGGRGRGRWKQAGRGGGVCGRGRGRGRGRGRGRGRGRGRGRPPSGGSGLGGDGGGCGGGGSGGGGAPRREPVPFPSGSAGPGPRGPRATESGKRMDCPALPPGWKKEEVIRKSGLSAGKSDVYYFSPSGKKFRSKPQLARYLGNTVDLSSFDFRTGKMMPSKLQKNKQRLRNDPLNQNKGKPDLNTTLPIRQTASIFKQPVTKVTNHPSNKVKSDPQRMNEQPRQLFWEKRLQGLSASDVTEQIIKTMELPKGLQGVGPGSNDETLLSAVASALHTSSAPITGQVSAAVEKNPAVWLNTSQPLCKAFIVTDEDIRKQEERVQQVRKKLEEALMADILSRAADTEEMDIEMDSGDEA
LEDGF integ inh: blockers of LEDGF/p75-dependent integrase strand transfer – biochemical, TR-FRET, high throughput, primary screen; HIV-1 integrase (with human LEDGF/p75); TR-FRET IN-LEDGF/p75 DNA integration, Eu/Cy5; inhibition, % at 3.7 µM; 0.64% of 370,000 active;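 active = inhibition above the screen-wide mean plus 3 SD, cut at about 13% in these data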;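 note: signal is the Cy5 over europium emission ratio at 671 and 618 nm; 0% = plate median of compound wells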
UHRF1 binding: UHRF1 methylated DNA binding inhibitors, primary screen, counter-screen for MBD2 inhibitor project, biochemical, TR-FRET, human UHRF1, single concentration; E3 ubiquitin-protein ligase UHRF1 (Homo sapiens), Q96T88; UHRF1 binding to methylated oligo; inhibition, % at 4.4 µM; 0.75% of 370,000 active; in the data active = inhibition above about 21%;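 note: UHRF1 SRA domain binding a hemimethylated CpG hairpin DNA probe; 0% = median of test compound wells and 100% = reference inhibitor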
IN multimer act: HIV-1 IN multimer formation enhancers, counter-screen for LEDGF/p75 integration inhibitor project, biochemical, TR-FRET. shares compounds with LEDGF integ inh. TR-FRET HIV-1 integrase multimerization. activation, % at 7.7 µM. 17% of 2,000 active. AID 1053131, 2014; in the data active = activation above about 8.9%
TRFRET interf: TR-FRET optical interference artefacts, confirmation, artefact control for LEDGF/p75-dependent integration inhibitor project, biochemical, HIV-1 IN multimerization; shares compounds with LEDGF integ inh; TR-FRET optical interference counterscreen; inhibition, % at 7.7 µM; 2,000 tested, under 10 active;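 active = inhibition above the mean over all tested compounds plus 3 SD, which no compound reached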;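 note: 0% = integrase with antibodies and DMSO and 100% = antibodies without integrase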
IN-LEDGF confirm: inhibitors of HIV-1 IN-LEDGF/p75 DNA integration, confirmation, biochemical, TR-FRET | AID 1053136, 2014 | TR-FRET LEDGF/p75-dependent HIV-1 integration | inhibition, % at 3.7 µM | 36% of 2,000 active | shares compounds with LEDGF integ inh; in the data active = inhibition above about 14%
Starred values were filed as active, the others as inactive. Compounds with a hit are over-represented: about 1.6% of the library has one in this group of screens.

For COc1ccccc1OCCSc1nnnn1-c1ccc(C)cc1 the results were TDP2 absorb -12.8, MBD2 inh -5.4, LEDGF integ inh 37.2*, UHRF1 binding -1.8, IN multimer act -2.8, TRFRET interf 13.9 and IN-LEDGF confirm 10.3.
CC(Cc1ccccc1)NC(=O)CN1C(=O)c2ccccc2S1(=O)=O (stereo not given) was read as TDP2 absorb 3.1, MBD2 inh 1.8, LEDGF integ inh 82.1*, UHRF1 binding -3.7, IN multimer act 0.6, TRFRET interf -2.8 and IN-LEDGF confirm -4.6.
`O=C(O)C(c1ccccc1)N1C(=O)/C(=C\c2ccc(O)c(O)c2)SC1=S` (stereo not given) gave TDP2 absorb -5.7, MBD2 inh -1.9, LEDGF integ inh 23.0*, UHRF1 binding 1.1, IN multimer act 8.1, TRFRET interf -40.8 and IN-LEDGF confirm 51.0*.
Screening COc1cccc(C(=O)COc2ccc3c(C)cc(=O)oc3c2)c1 returned TDP2 absorb 0.9, MBD2 inh -2.2, LEDGF integ inh 0.2 and UHRF1 binding 0.9.
`CC1(C)CC(=O)C2=C(C1)N(CC1CCCO1)C(=O)C2(O)C(F)(F)F` (stereo not given) gave TDP2 absorb -3.2, MBD2 inh -4.2, LEDGF integ inh -3.5 and UHRF1 binding 1.0.
`CCCCOCCCNC(=O)C[C@H]1C[C@@]2(C(=O)OC)C(=C[C@H](C(C)(C)C)O[C@@H]2C)N(Cc2ccc(Cl)cc2Cl)C1=O` gave TDP2 absorb -0.6, MBD2 inh -6.1, LEDGF integ inh 19.9*, UHRF1 binding -1.3, IN multimer act 0.5, TRFRET interf -1.7 and IN-LEDGF confirm -7.0.
COc1ccc(C2C(C(C)=O)=C(C)N=c3s/c(=C\c4ccco4)c(=O)n32)c(OC)c1 (stereo not given) was read as TDP2 absorb 1.4, MBD2 inh -1.7, LEDGF integ inh 14.8*, UHRF1 binding -2.9, IN multimer act -1.4, TRFRET interf 6.8 and IN-LEDGF confirm -0.3.
`CCCOc1ccc(Cc2nn3c(=O)/c(=C/c4ccco4)sc3nc2=O)cc1` gave TDP2 absorb -16.4, MBD2 inh 2.6, LEDGF integ inh 27.0*, UHRF1 binding 23.4*, IN multimer act 4.1, TRFRET interf -15.0 and IN-LEDGF confirm 14.8*.
CC(=O)c1ccc2c(c1)C1C=CCC1C(C(=O)O)N2 (stereo not given) was read as TDP2 absorb 11.7, MBD2 inh 103.8*, LEDGF integ inh 89.6*, UHRF1 binding 92.8*, IN multimer act 52.7*, TRFRET interf -187.4 and IN-LEDGF confirm 76.6*.
COc1ccc(Cn2c(NC(=O)c3ccccc3)nc(Cc3ccccc3)c2Cc2ccccc2)cc1 was read as TDP2 absorb -5.3, MBD2 inh -0.8, LEDGF integ inh 14.3*, UHRF1 binding -2.6, IN multimer act -0.4, TRFRET interf 2.2 and IN-LEDGF confirm 13.8*.
`Cc1cc(Br)cn2c(Cc3cccc(F)c3)c(-c3cccc(Cl)c3)nc12` gave TDP2 absorb -11.2, MBD2 inh -0.6, LEDGF integ inh 6.6 and UHRF1 binding 4.3.
CC(C)OP(=O)(c1ccc(N(C)C)cc1)C(O)c1ccccc1F (stereo not given) was read as TDP2 absorb 7.6, MBD2 inh 3.0, LEDGF integ inh -2.2 and UHRF1 binding 2.0.
O=C(Cn1cc(COc2ccc(-n3cccc3)cc2)nn1)NS(=O)(=O)c1ccccc1C(F)(F)F was read as TDP2 absorb -1.7, MBD2 inh 1.4, LEDGF integ inh 26.6*, UHRF1 binding 6.5, IN multimer act 1.3, TRFRET interf -4.8 and IN-LEDGF confirm -13.5.
Screening O=C(O)CCCC[C@@H]1SC[C@@H]2NC(=O)N[C@@H]21 returned TDP2 absorb 0.0, MBD2 inh 4.5, LEDGF integ inh 92.7*, UHRF1 binding 1.1, IN multimer act 1.6, TRFRET interf -7.9 and IN-LEDGF confirm 95.9*.
Cc1ncc([N+](=O)[O-])n1CCOC(=O)c1ccc(Cl)cc1Cl was read as TDP2 absorb -1.7, MBD2 inh -3.9, LEDGF integ inh -0.8 and UHRF1 binding 0.8.
CC(C)(C)c1ccc(NC(=O)COC(=O)c2ccc([N+](=O)[O-])s2)cc1 was read as TDP2 absorb 13.9, MBD2 inh -9.4, LEDGF integ inh -1.8 and UHRF1 binding -1.3.
For COCCNc1oc(COc2cccc(C)c2)nc1C#N the results were TDP2 absorb 5.0, MBD2 inh 1.6, LEDGF integ inh 1.2 and UHRF1 binding -2.5.
Screening CS(=O)(=O)N(CC(=O)N1CCN(c2ccc(F)cc2)CC1)c1ccc(F)c(Cl)c1 returned TDP2 absorb 1.3, MBD2 inh -3.2, LEDGF integ inh -4.1 and UHRF1 binding -1.1.
Screening CCOC(=O)C(=O)NCc1ccc(/C=C2/N=C(C)C(C(=O)OCC)=C2O)o1 returned TDP2 absorb -0.9, MBD2 inh -2.8, LEDGF integ inh 8.8 and UHRF1 binding -4.8.
For COc1ccc(S(=O)(=O)NCc2ccccn2)cc1NC(=O)c1ccc(C)cc1 the results were TDP2 absorb -0.3, MBD2 inh -3.4, LEDGF integ inh -1.3 and UHRF1 binding -1.8.
For Cc1ccc(C)c(S(=O)(=O)/N=C2\C=C(NS(=O)(=O)c3ccccc3)C(=O)c3ccccc32)c1 the results were TDP2 absorb 18.4, MBD2 inh -12.3, LEDGF integ inh 8.9 and UHRF1 binding -7.1.
Cc1cc(NC(=O)Nc2cc(C)nn2-c2ccccc2)n(-c2ccccc2)n1 was read as TDP2 absorb 5.0, MBD2 inh -1.2, LEDGF integ inh -1.1 and UHRF1 binding 0.8.
`O=S(=O)(NCc1ccccn1)c1ccc2ccccc2c1` gave TDP2 absorb -0.4, MBD2 inh -2.5, LEDGF integ inh -1.9 and UHRF1 binding -0.9.
Screening O=C(NC(N1CCCCCC1)C(Cl)(Cl)Cl)c1ccccc1Cl (stereo not given) returned TDP2 absorb 1.2, MBD2 inh 7.5, LEDGF integ inh -2.6 and UHRF1 binding 3.2.
